How the values were obtained:
Mus musculus [1] = assay: (§1) Cognition enhancing effect in sc dosed CD-1 albino mouse assessed as reversal of scopolamine-induced amnesia treated 20 mins prior to training session followed by scopolamine challenge immediately after training session by passive avoidance test; format: functional; conditions: CD-1, sc, read-out: MED
Outline: (§2)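 Mouse passive-avoidance test using a modified Jarvik–Kopp protocol. Drug in saline with 10% DMSO, given s.c. 20 min before training in a 1:10 dilution series up to 10 mg/kg. Scopolamine 1.5 mg/kg i.p. given right after the punishment/training session. Saline controls got an extra saline injection. Each value is the mean of 12–14 mice; the read-out is minimal effective dose.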

Mus musculus [2] = assay: as §1, with “amnesia by measuring difference between training session and retention session time at MED” for “amnesia”; format: functional; outline: as §2
[3] = Half life in Sprague-Dawley rat plasma at 1 uM by LC-MS/MS analysis; format: ADME, cell-free
Outline: (§3)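 Analyte at 1 µM final in PBS or in plasma from male Sprague-Dawley rats (plasma stored at −80 °C), incubated at 37 °C. Sampled in triplicate at 0, 30, 60 and 120 min, then internal standard added. Quantified by ESI-positive LC-MS/MS in MRM mode (C18 column, formic acid/acetonitrile gradient) against calibration from 0–1.00 µM. Enalapril checked plasma hydrolytic activity; t1/2 extrapolated from concentration-time curves.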

Mus musculus [4] = assay: Toxicity in sc dosed CD-1 albino mouse assessed as effect on spontaneous motility at cognition enhancing MED by hole-board test; format: organism-based; conditions: in vivo
[5] = Half life in PBS at 1 uM by LC-MS/MS analysis; format: physicochemical; outline: as §3
Mus musculus [6] = assay: Potency index, ratio of piracetam MED to compound MED for cognition enhancing effect in sc dosed CD-1 albino mouse; format: functional
Mus musculus [7] = assay: Toxicity in sc dosed CD-1 albino mouse assessed as effect on motor co-ordination at cognition enhancing MED by rota rod test; format: organism-based; conditions: in vivo
Mus musculus [8] = assay: Toxicity in sc dosed CD-1 albino mouse assessed as gross behavior abnormality at cognition enhancing MED; format: organism-based; conditions: in vivo
Mus musculus [9] = assay: Cognition enhancing effect in […] mouse assessed as reversal of scopolamine-induced amnesia by measuring difference between training session and retention session time at MED treated 20 mins prior to training session followed by scopolamine challenge immediately after training session by passive avoidance test
Mus musculus [10] = assay: Cognition enhancing effect in ip dosed mouse assessed as reversal of scopolamine-induced amnesia treated 20 mins prior to training session followed by scopolamine challenge immediately after training session by passive avoidance test; format: functional; conditions: read-out: MED
Plasma [11] = assay: Drug metabolism in Sprague-Dawley rat plasma assessed as 1-(4-(4-Fluorophenylsulfonyl)-3-(hydroxymethyl)piperazin-1-yl)ethanone formation at 1 uM after 60 mins by LC-MS/MS analysis; format: ADME, cell-free; conditions: 1 h; outline: as §3
[12] = Stability in Sprague-Dawley rat plasma assessed as parent compound remaining at 1 uM after 2 hrs by LC-MS/MS analysis; format: ADME, cell-free; conditions: read-out: Stability; outline: as §3
[13] = Stability in Sprague-Dawley rat plasma assessed as parent compound remaining at 1 uM after 60 mins by LC-MS/MS analysis; format: ADME, cell-free; conditions: read-out: Stability; outline: as §3
Plasma [14] = assay: Drug metabolism in Sprague-Dawley rat plasma assessed as 1-(4-Benzoyl-3-(hydroxymethyl)piperazin-1-yl)propan-1-one formation at 1 uM after 60 mins by LC-MS/MS analysis; format: ADME, cell-free; conditions: 1 h; outline: as §3
Plasma [15] = assay: Drug metabolism in Sprague-Dawley rat plasma assessed as 1-(4-(4-Fluorophenylsulfonyl)-2-(hydroxymethyl)piperazin-1-yl)ethanone formation at 1 uM after 60 mins by LC-MS/MS analysis; format: ADME, cell-free; conditions: 1 h; outline: as §3
Plasma [16] = assay: Drug level in Sprague-Dawley rat plasma treated with (4-Acetyl-1-(4-fluorophenylsulfonyl)piperazin-2-yl)methyl acetate at 1 uM after 60 mins by LC-MS/MS analysis; format: ADME, cell-free; conditions: 1 h; outline: as §3
Plasma [17] = assay: Drug metabolism in Sprague-Dawley rat plasma assessed as 1-(4-Benzoyl-2-(hydroxymethyl)piperazin-1-yl)propan-1-one formation at 1 uM after 60 mins by LC-MS/MS analysis; format: ADME, cell-free; conditions: 1 h; outline: as §3
Plasma [18] = assay: Drug level in Sprague-Dawley rat plasma treated with (1-Acetyl-4-(4-fluorophenylsulfonyl)piperazin-2-yl)methyl acetate at 1 uM after 60 mins by LC-MS/MS analysis; format: ADME, cell-free; conditions: 1 h; outline: as §3
Plasma [19] = assay: Drug level in Sprague-Dawley rat plasma treated with (4-Benzoyl-1-propionylpiperazin-2-yl)methyl acetate at 1 uM after 60 mins by LC-MS/MS analysis; format: ADME, cell-free; conditions: 1 h; outline: as §3
Plasma [20] = assay: Drug level in Sprague-Dawley rat plasma treated with (1-Benzoyl-4-propionylpiperazin-2-yl)methyl acetate at 1 uM after 60 mins by LC-MS/MS analysis; format: ADME, cell-free; conditions: 1 h; outline: as §3

| SMILES | minimal effective dose (Mus musculus [1]) [mg/kg] | Time (Mus musculus [2]) [s] | half-life at 1 µM [3] [h] | Activity (Mus musculus [4]) | half-life at 1 µM [5] [h] | Ratio (Mus musculus [6]) | Activity (Mus musculus [7]) | Activity (Mus musculus [8]) | minimal effective dose (Mus musculus [10]) [mg/kg] | also measured |
| --- | --- | --- | --- | --- | --- | --- | --- | --- | --- | --- |
| CC(=O)OC[C@H]1CN(C(C)=O)CCN1S(=O)(=O)c1ccc(F)cc1 | 1 | 70.6 | – | – | – | – | – | – | – | – |
| CC(=O)OC[C@@H]1CN(C(C)=O)CCN1S(=O)(=O)c1ccc(F)cc1 | 1 | 64.5 | – | – | – | – | – | – | – | – |
| CCC(=O)N1CCN(C(=O)c2ccccc2)C(COC)C1 (stereo not given) | 1 | 73.4 | ≥ 4 | Non-Toxic | ≥ 4 | 3 - 300 | Non-Toxic | Non-Toxic | – | – |
| CC(=O)N1CCN(S(=O)(=O)c2ccc(F)cc2)C(C)C1 (stereo not given) | – | – | – | – | – | – | – | – | 0.1 | Time (Mus musculus [9]): 82.6 s |
| CCC(=O)N1CCN(C(=O)c2ccccc2)C(C)C1 (stereo not given) | – | – | – | – | – | – | – | – | 0.1 | Time (Mus musculus [9]): 60.2 s |
| CCC(=O)N1CCN(C(=O)c2ccccc2)CC1 [SUNIFIRAM] | – | – | ≥ 4 | – | ≥ 4 | – | – | – | 0.001 | – |
| O=C1CCC2CN(S(=O)(=O)c3ccc(F)cc3)CCN12 (stereo not given) [UNIFIRAM] | – | – | – | – | – | – | – | – | 0.001 | – |
| CC(=O)NC1CCN(S(=O)(=O)c2ccc(F)cc2)CC1 [SAPUNIFIRAM] | – | – | – | – | – | – | – | – | 0.01 | – |
| CC(=O)OCC1CN(C(C)=O)CCN1S(=O)(=O)c1ccc(F)cc1 (stereo not given) | 0.1 | 56.8 | 0.483 | Non-Toxic | ≥ 4 | 3 - 300 | Non-Toxic | Non-Toxic | – | Drug metabolism (Plasma [11]): Metabolite_Detected; remaining at 2 h, 1 µM [12]: ≤ 10% |
| CCC(=O)N1CCN(C(=O)c2ccccc2)[C@@H](CO)C1 | 1 | 55 | – | – | – | – | – | – | – | – |
| CCOC(=O)C1CN(C(=O)c2ccccc2)CCN1C(=O)CC (stereo not given) | 1 | 51.1 | 0.2 | Non-Toxic | ≥ 4 | 3 - 300 | Non-Toxic | Non-Toxic | – | remaining at 1 h, 1 µM [13]: < 50% |
| CCC(=O)N1CCN(C(=O)c2ccccc2)C(COC(C)=O)C1 (stereo not given) | > 10 | – | 1.67 | Non-Toxic | ≥ 4 | – | Non-Toxic | Non-Toxic | – | Drug metabolism (Plasma [14]): Metabolite_Detected; remaining at 2 h, 1 µM [12]: 50% |
| CC(=O)OCC1CN(S(=O)(=O)c2ccc(F)cc2)CCN1C(C)=O (stereo not given) | > 10 | – | 0.5 | Non-Toxic | ≥ 4 | – | Non-Toxic | Non-Toxic | – | Drug metabolism (Plasma [15]): Metabolite_Detected; remaining at 2 h, 1 µM [12]: ≤ 10% |
| CC(=O)N1CCN(S(=O)(=O)c2ccc(F)cc2)C(CO)C1 (stereo not given) | 1 | 66.2 | ≥ 4 | Non-Toxic | ≥ 4 | 3 - 300 | Non-Toxic | Non-Toxic | – | Drug metabolism (Plasma [16]): Metabolite_Detected |
| CC(=O)N1CCN(S(=O)(=O)c2ccc(F)cc2)CC1 | – | – | ≥ 4 | – | ≥ 4 | – | – | – | 0.01 | – |
| CCC(=O)N1CCN(C(=O)c2ccccc2)CC1COC(C)=O (stereo not given) | 1 | 62.2 | 2.57 | Non-Toxic | ≥ 4 | 3 - 300 | Non-Toxic | Non-Toxic | – | remaining at 2 h, 1 µM [12]: 60%; Drug metabolism (Plasma [17]): Metabolite_Detected |
| CC(=O)N1CCN(S(=O)(=O)c2ccc(F)cc2)CC1CO (stereo not given) | 10 | 48 | ≥ 4 | Non-Toxic | ≥ 4 | 3 - 300 | Non-Toxic | Non-Toxic | – | Drug metabolism (Plasma [18]): Metabolite_Detected |
| CCC(=O)N1CCN(C(=O)c2ccccc2)CC1COC (stereo not given) | 10 | 79.7 | ≥ 4 | Non-Toxic | ≥ 4 | 3 - 300 | Non-Toxic | Non-Toxic | – | – |
| COCC1CN(C(C)=O)CCN1S(=O)(=O)c1ccc(F)cc1 (stereo not given) | 1 | 76.5 | ≥ 4 | Non-Toxic | ≥ 4 | 3 - 300 | Non-Toxic | Non-Toxic | – | – |
| CCC(=O)N1CCN(C(=O)c2ccccc2)CC1C (stereo not given) | – | – | – | – | – | – | – | – | > 10 | – |
| CCOC(=O)C1CN(C(=O)CC)CCN1C(=O)c1ccccc1 (stereo not given) | 1 | 56.6 | 0.433 | Non-Toxic | ≥ 4 | 3 - 300 | Non-Toxic | Non-Toxic | – | remaining at 1 h, 1 µM [13]: < 50% |
| CCC(=O)N1CCN(C(=O)c2ccccc2)CC1CO (stereo not given) | 10 | 72.7 | ≥ 4 | Non-Toxic | ≥ 4 | 3 - 300 | Non-Toxic | Non-Toxic | – | Drug metabolism (Plasma [19]): Metabolite_Detected |
| CCOC(=O)[C@H](CCc1ccccc1)N[C@@H](C)C(=O)N1CCC[C@H]1C(=O)O [ENALAPRIL] | – | – | 1.57 | – | ≥ 4 | – | – | – | – | – |
| NC(=O)CN1CCCC1=O [PIRACETAM] | – | – | – | – | – | – | – | – | 30 | Time (Mus musculus [9]): 82.4 s |
| CCC(=O)N1CCN(C(=O)c2ccccc2)[C@H](CO)C1 | 1 | 58.8 | – | – | – | – | – | – | – | – |
| CC(=O)N1CCN(S(=O)(=O)c2ccc(F)cc2)CC1C (stereo not given) | – | – | – | – | – | – | – | – | 1 | Time (Mus musculus [9]): 83.9 s |
| CCC(=O)N1CCN(C(=O)c2ccccc2)C(CO)C1 (stereo not given) | 0.1 | 52.6 | ≥ 4 | Non-Toxic | ≥ 4 | 3 - 300 | Non-Toxic | Non-Toxic | – | Drug metabolism (Plasma [20]): Metabolite_Detected |
| COCC1CN(S(=O)(=O)c2ccc(F)cc2)CCN1C(C)=O (stereo not given) | > 10 | – | ≥ 4 | Non-Toxic | ≥ 4 | – | Non-Toxic | Non-Toxic | – | – |
| CCOC(=O)C1CN(S(=O)(=O)c2ccc(F)cc2)CCN1C(C)=O (stereo not given) | 1 | 50.1 | 0.617 | Non-Toxic | ≥ 4 | 3 - 300 | Non-Toxic | Non-Toxic | – | remaining at 1 h, 1 µM [13]: < 50% |
| CCOC(=O)C1CN(C(C)=O)CCN1S(=O)(=O)c1ccc(F)cc1 (stereo not given) | 0.1 | 55.7 | 0.35 | Non-Toxic | ≥ 4 | 3 - 300 | Non-Toxic | Non-Toxic | – | remaining at 1 h, 1 µM [13]: < 50% |

— ChEMBL document CHEMBL3992563, “Piperazines as nootropic agents: New derivatives of the potent cognition-enhancer DM235 carrying hydrophilic substituents” (Bioorg Med Chem, 2017)
